According to ChEMBL document CHEMBL1131474, “Asymmetric synthesis and pharmacology of methylphenidate and its para-substituted derivatives” (J Med Chem, 1998):

Tests used:
Assay type in all cases: functional
[1] = species on record: Rattus norvegicus; assay: Ability to inhibit the uptake of dopamine [3H]DA in to rat brain synaptosomes
How it was run: (§1)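 Crude S1 synaptosomes from male Sprague–Dawley rat frontal/temporal cortex and striatum (sucrose–Tris–glucose, pH 7.4; 1000g, 15 min, 4 °C). Five drug levels, triplicate, with [3H]DA 25 nM or [3H]l-NE 50 nM final, in pargyline-containing Tris saline buffer. Preincubation 5 min, then 5 min uptake at 37 °C. Filtered, counted by scintillation, 0 °C uptake subtracted. IC50 read from sigmoidal fit.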

[2] = species on record: Rattus norvegicus; assay: Ability to inhibit the uptake of norepinephrine [3H]-NE in to rat brain synaptosomes; how it was run: as §1
[3] = Eudisimic ratio for DA uptake is the ratio of the IC50 values l-isomer and d-isomer
How it was run: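 Eudismic ratio: IC50 of the l-isomer divided by IC50 of the d-isomer for each enantiomeric pair. IC50s came from rat synaptosomal [3H]DA or [3H]l-NE uptake, with five drug concentrations in triplicate and 5 min at 37 °C.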

| Compound | IC50 [1] | IC50 [2] | Eudismic ratio [3] |
| --- | --- | --- | --- |
| COC(=O)[C@H](c1ccc(OC)cc1)[C@H]1CCCCN1 | 0.205 µM | 0.073 µM | 17.5 |
| COC(=O)[C@@H](c1ccc(Br)cc1)[C@@H]1CCCCN1 | 0.408 µM | 0.248 µM |  |
| COC(=O)C(c1ccccc1)C1CCCCN1 (racemic) [METHYLPHENIDATE] | 0.438 µM | 0.171 µM |  |
| COC(=O)[C@H](c1ccc(Br)cc1)[C@H]1CCCCN1 | 0.0225 µM | 0.00934 µM |  |
| COC(=O)[C@@H](c1ccccc1)[C@@H]1CCCCN1 | 1.47 µM | 0.876 µM |  |
| COC(=O)[C@@H](c1ccc(OC)cc1)[C@@H]1CCCCN1 | 3.59 µM | 1.3 µM |  |
| COC(=O)[C@H](c1ccccc1)[C@H]1CCCCN1 [DEXMETHYLPHENIDATE] | 0.171 µM | 0.128 µM |  |
